The test system of data set [1] is Mus musculus. Description: Optimal dose for in vivo antitumor activity against sarcoma 180 infected mice. The class given is functional. An outline of the steps: (§1)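 ddY mice given sarcoma 180 cells in the axillary region on day 0. Single iv dose on day 1. Tumor volume expressed as treated/control ratio. Optimal dose reported.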
Data set [2] has as its system Mus musculus. Description: In vivo antitumor activity against sarcoma 180 infected mice was determined as treated versus control of tumor volume. It counts as functional. The method, boiled down: as §1
The subject of data set [3] is HeLa. Description: In vitro antiproliferative activity against HeLa S3 cells. As to conditions: Homo sapiens. The class given is functional, cell-based. The method, boiled down: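 HeLa S3 cells precultured 24 h in 96-well plates, then exposed to compound for 72 h. Growth inhibition read on day 4 by neutral red dye uptake.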
Data set [4] is described as follows: Half-life determined by HPLC ([…]). It counts as ADME. The method, boiled down:
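Stability read by HPLC at 330 nm. Compound at 20 μg/mL in pH 7 phosphate buffer/acetonitrile (4:1), 37 °C, half-life derived.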

These results are taken from ChEMBL document CHEMBL1132171, “Synthesis and antitumor activity of novel thioester derivatives of leinamycin” (J Med Chem, 1999).

Each structure is given as a SMILES string.

Regarding `CCOC(=O)CSC(=O)[C@](C)(O)[C@@]12CC/C(C)=C/[C@@H](O)C(=O)/C=C/C=Cc3csc(n3)[C@@H](C)N(C(=O)C1)[S+]2[O-]` (stereo not given in full), in data set [1], the OD stood at 16 mg/kg. Moreover, in data set [2], the T/C was 0.98. The molecule also registered a half-maximal inhibitory concentration (IC50) in data set [3] of 1300 nM. Further, the half-life in data set [4] was more than 24 h.
In the same order, the values of `C/C1=C\[C@@H](O[C@H]2CCCCO2)C(=O)/C=C/C=C/c2csc(n2)[C@@H](C)N2C(=O)C[C@@]([C@@](C)(O)C(=O)SCc3oc(=O)oc3C)(CC1)[S+]2[O-]` (stereo not given in full) are 8 mg/kg, 0.63, 2.4 nM and 30 h.
The molecule `C/C1=C\[C@@H](O)C(=O)/C=C/C=C\c2csc(n2)[C@@H](C)NC(=O)C[C@@]2(CC1)[S+]([O-])SC(=O)[C@]2(C)O` (stereo not given in full) [LEINAMYCIN] registered an OD in data set [1] of 2 mg/kg. For the same molecule, the T/C in data set [2] came out at 0.49. This molecule also gave a half-life in data set [4] of 6 h.
Take `C/C1=C\[C@@H](O[C@@H]2CCCCO2)C(=O)/C=C/C=C/c2csc(n2)[C@@H](C)N2C(=O)C[C@@]([C@@](C)(O)C(=O)SCc3oc(=O)oc3C)(CC1)[S+]2[O-]` (stereo not given in full): the OD in data set [1] stood at 8 mg/kg. This molecule yielded a T/C in data set [2] of 0.26. In data set [3], the IC50 turned out to be 0.67 nM. For the same molecule, the half-life in data set [4] was 30 h.
The like results for `CC(=O)O[C@@H]1/C=C(\C)CC[C@]2([C@@](C)(O)C(=O)SCc3oc(=O)oc3C)CC(=O)N([C@H](C)c3nc(cs3)C=C/C=C/C1=O)[S+]2[O-]` (stereo not given in full) were, in that order, 2 mg/kg, 0.38, 3.9 nM and 24 h.
In the same order, the values of `C/C1=C\[C@@H](O)C(=O)/C=C/C=Cc2csc(n2)[C@@H](C)N2C(=O)C[C@@]([C@@](C)(O)C(=O)SCc3oc(=O)oc3C)(CC1)[S+]2[O-]` (stereo not given in full) are 2 mg/kg, 0.67, 4.6 nM and 16 h.
The like results for `CSC(=O)[C@](C)(O)[C@@]12CC/C(C)=C/[C@@H](O)C(=O)/C=C/C=Cc3csc(n3)[C@@H](C)N(C(=O)C1)[S+]2[O-]` (stereo not given in full) were, in that order, 16 mg/kg, 0.94, 830 nM and 18 h.
With `COC1(O[C@@H]2/C=C(\C)CC[C@]3([C@@](C)(O)C(=O)SCc4oc(=O)oc4C)CC(=O)N([C@H](C)c4nc(cs4)/C=C/C=C/C2=O)[S+]3[O-])CCOCC1` (stereo not given in full), the OD in data set [1] turned out to be 8 mg/kg. This molecule also yielded a T/C in data set [2] of 0.25. In addition, half-maximal inhibition in data set [3] (IC50) required 1.4 nM. In data set [4], this molecule showed a half-life of 18 h.
The like results for `COCO[C@@H]1/C=C(\C)CC[C@]2([C@@](C)(O)C(=O)SCc3oc(=O)oc3C)CC(=O)N([C@H](C)c3nc(cs3)C=C/C=C/C1=O)[S+]2[O-]` (stereo not given in full) were, in that order, 2 mg/kg, 0.58, 0.17 nM and 24 h.
